Shown are actives, neighbours in structure and some others; about 1.8% of the full set was active somewhere.
CHRM5 PAM: positive allosteric modulators of human muscarinic M5 receptor | activation, % at 3 µM | CHO-K1 hM5, Fluo-8 calcium, ACh EC20 PAM; 0% = ACh EC20, 100% = ACh EC100 | hit rate 0.3% among 360,000;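 active = activation above the run cutoff, the mean activation of all test compounds plus 3 SD, cut at about 18% in these data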
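Test system: CHO-K1 hM5 cells / Doses: single-point, 3 µM nominal / Times: Post-acetylcholine fluorescence recording 140 s / Technique: Fluo-8 calcium fluorescence / Measure: Max/basal fluorescence ratio as % of EC20–EC100 ACh window / Benchmarks: low control EC20 acetylcholine (0%), high control EC100 acetylcholine (100%) / Replicates: one well per compound, no replicates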
CHRM5 antagonist: CHRM5 antagonism in calcium assay; hit rate 0.59% among 360,000; inhibition, % at 3 µM; CHO-hM5 cells, Fluo-8 calcium fluorescence, ACh EC80;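 active = inhibition above a per-plate cutoff, the mean of that plate's test compounds plus 3 SD, cut at about 27% in these data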
CHRM4 agonist: agonists of human muscarinic M4 receptor (CHRM4) | activation, % at 3 µM | hit rate 0.14% among 360,000 | CHO-K1 hM4/Gqi5, Fluo-8 calcium fluorescence; vehicle 0%, full acetylcholine response 100%;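 active = activation above the run mean over all test wells plus 3 SD, cut at about 32% in these data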;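 note: peak over basal fluorescence ratio per well then scaled between controls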
CHRM5 agonist: agonists of human muscarinic M5 receptor (CHRM5). P08912. CHO-K1 hM5 cells, Fluo-8 calcium fluorescence; 0% DMSO wells, 100% maximal acetylcholine response. activation, % at 3 µM. hit rate 0.19% among 360,000;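 active = activation above the run's mean over test compounds plus 3 SD, cut at about 23% in these data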;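 note: signal is peak over basal fluorescence ratio across the kinetic read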
CHRM4 PAM: CHRM4 positive allosteric modulation; P08173; CHO-K1 hM4/Gqi5, Fluo-8 calcium fluorescence, ACh EC20; 0% = ACh EC20, 100% = maximal ACh; activation, % at 3 µM; hit rate 0.4% among 360,000; AID 624126;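 active = activation above its plate's cutoff, the mean activation of sample wells plus 3 SD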
M4 antag: blocks acetylcholine activation of human M4 receptor; inhibition, % at 3 µM; AID 624125; hit rate 0.73% among 360,000; CHO-hM4 cells, ACh EC80, Fluo-8 calcium fluorescence;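 active = inhibition above its plate's cutoff, the mean inhibition of sample wells plus 3 SD, cut at about 27% in these data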
Numbers stand for hits; n = inactive; x = no result given; ! = not confirmed by another sample.

SMILES	CHRM5 PAM	CHRM5 antagonist	CHRM4 agonist	CHRM5 agonist	CHRM4 PAM	M4 antag
O=C(O)C1CCN(C(=O)c2cccc3ccccc23)CC1	n	n	n	n	18	n
CCn1c2ccccc2c2nnc(SCCN3CCCCC3)nc21	n	n	n	n	n	28
COc1ccc(C#Cc2cccc(-c3nc(C(=O)N4CCN(C)CC4)cc4c3[C@H](CCO)N(S(=O)C(C)(C)C)C4)c2)cc1OC (some centres not stated)	n	n	n	n	n	n
CCCC(=O)c1c(NC(C)C)cc(C)oc1=O	n	n	n	n	39	n
Cc1cc(C)cc(N(CCC(=O)Nc2nnc(C3CC3)s2)S(=O)(=O)c2ccc(Cl)cc2)c1	n	n	n	n	21	n
C(#Cc1ccccc1)C[N+]1(CC#Cc2ccccc2)CCCCC1	n	43	n	n	n	33
CCc1ccc(OCC(=O)NNC(=O)c2cnccn2)c(Br)c1	n	n	n	n	20	n
Cc1ccc2cc(CN(CCN(C)C)C(=S)Nc3ccccc3)c(=O)[nH]c2c1C	n	37	n	43	n	n
COc1cccc(NC(=O)C2(C)CCN2C(=O)CC2CCCC2)c1 (configuration not stated)	n	n	n	n	n	n
O=[N+]([O-])c1ccc(C[n+]2cccc3c4ccccc4ccc32)cc1	n	n	n	n	n	n
CCOc1ccc(Cl)cc1-c1cc(C(=O)NCc2cc(C(F)(F)F)cc(C(F)(F)F)c2)[nH]n1	n	n	n	n	n	n
COC(=O)N1C(=O)[C@@](c2ccc(OC)cc2)(C(C)C)N1C(=O)OC	20	n	n	n	n	n
COc1ccc(NC(=O)c2cc(-c3ccccn3)nc3ccccc23)c(OC)c1	n	27.4	n	n	n	n
NC(=O)c1c(NC(=O)c2ccccc2F)sc2c1CCC2	n	n	n	n	n	n
CCOCCCNc1ncnc2c1[nH]c1ccccc12	n	n	n	n	n	n
COc1ccc(N2CCN(C(=O)c3cccn4c(=O)c5ccccc5nc34)CC2)cc1	n	n	n	n	n	n
COc1ccc(-c2cc(C(=O)N3CCCCCC3)c3ccccc3n2)c(OC)c1	n	n	n	n	n	n
NCC/C=C1/c2ccccc2CSc2ccccc21	n	34.0	n	n	n	n
NNC1=N[C@H]2CS(=O)(=O)C[C@H]2S1	n	n	n	n	24	n
CCS(=O)(=O)Nc1cccc(-c2cn3c(n2)SCC3)c1	n	n	n	n	n	n
Fc1ccccc1CN1CCCCCCC1	n	n	n	n	n	n
CC(C)c1cc(C(=O)NCc2ccc(F)cc2)c(N)s1	18	n	n	n	n	n
O=C(O)c1cc(C(=O)O)cc(N2C(=O)CSC2=S)c1	n	n	n	n	17	n
CCOC(=O)N1CCC(N2C(=O)c3ccc(C(=O)NCc4ccc(F)cc4)cc3C2=O)CC1	n	n	n	n	n	n
Cc1c(CCOC(=O)c2ccc(Cl)cc2Cl)sc[n+]1CC(=O)c1ccccc1	n	45	n	n	n	44
COc1ccccc1-c1nnc(Nc2nc3c(OC)cccc3s2)o1	n	n	n	n	n	35
COc1ccc(S(=O)(=O)NCc2ccc(C(=O)NCCN(C)Cc3ccccc3)cc2)cc1	n	n	n	n	n	n
CCCCCn1c(CNC(=O)CCC)nc2ccccc21	n	n	n	n	n	n
Cc1nc(C(F)(F)F)ccc1C(=O)N1CCC1(C)C(=O)NS(=O)(=O)c1ccc2ccccc2c1 (configuration not stated)	n	n	n	n	n	n

Screens: PubChem BioAssay, The Scripps Research Institute Molecular Screening Center
